This note sets out measurements from ChEMBL document CHEMBL1148824, “Quinazolinone derivatives as orally available ghrelin receptor antagonists for the treatment of diabetes and obesity” (J Med Chem, 2007).

The nature of data set [1]: Bioavailability in Wistar rat plasma at 3 mg/kg, po. It is filed as ADME, organism-based.
Data set [2] is described as follows: Bioavailability in Wistar rat plasma at 1 mg/kg, iv. It is filed as ADME, organism-based.
The target of another data set is Ghrelin receptor (Ovis aries, UniProt Q8MHZ5). Put plainly: Displacement of [125I]ghrelin from ovine recombinant GHSR1a expressed in HEK293F cells after 6 hrs by scintillation proximity assay. It is filed as cell-based. Background: Displacement assays read how much labelled ligand stays bound in the presence of the test substance.
Sequence of Ghrelin receptor (Q8MHZ5 whole entry): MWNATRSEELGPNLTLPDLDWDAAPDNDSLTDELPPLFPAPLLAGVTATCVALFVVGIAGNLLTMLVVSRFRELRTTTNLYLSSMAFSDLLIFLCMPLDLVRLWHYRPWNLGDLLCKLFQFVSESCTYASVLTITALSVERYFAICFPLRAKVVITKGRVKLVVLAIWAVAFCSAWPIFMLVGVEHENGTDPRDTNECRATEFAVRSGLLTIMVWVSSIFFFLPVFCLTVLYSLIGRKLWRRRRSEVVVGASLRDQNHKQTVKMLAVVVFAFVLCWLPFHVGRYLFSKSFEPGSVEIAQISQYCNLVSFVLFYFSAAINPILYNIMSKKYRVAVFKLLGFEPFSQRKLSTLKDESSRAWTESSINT
Data set [3] can be described thus: Cmax in Wistar rat at 10 mg/kg, po. Conditions: in vivo. Details: dose 10 mg/kg, route oral. It is filed as ADME, organism-based.
Data set [4] concerns the target 5-hydroxytryptamine receptor 2A (Homo sapiens) (UniProt P28223). Put plainly: Binding affinity to 5HT2a receptor.
Data set [5] can be described thus: Cmax in Wistar rat plasma at 1 mg/kg, iv. It is filed as ADME, organism-based. The arrangement: dose 1 mg/kg, route intravenous.
Data set [6] is described as follows: Aqueous solubility at pH 7.2. It is filed as physicochemical.
In data set [7] the test system is Mus musculus. Put plainly: Decrease in body weight in DIO C57BL/6 mouse at 30 mg/kg, po after 9 days. It is filed as functional. Details: scale not given: the % may be the effect or the level left.
The species named for another data set is Homo sapiens. The data set is described as follows: Binding affinity to calcium channel L type.
A short description of data set [8]: Volume of distribution in Wistar rat plasma at 1 mg/kg, iv. It is filed as ADME, organism-based. Details: dose 1 mg/kg, route intravenous. Conditions: read-out: Vdss.
In the next data set the test system is Brain. The data set is described as follows: Drug level in po dosed DIO C57BL/6 mouse brain after 5 hrs relative to plasma concentration. It is filed as ADME, organism-based.
Data set [9] is described as follows: Cmax in Wistar rat at 3 mg/kg, po. It is filed as ADME, organism-based. Details: dose 3 mg/kg, route oral. To be noted: in vivo. In short, it runs like this: (§1)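 Wistar rat pharmacokinetic screen; single oral dose of 3 mg/kg in PEG400/methanesulfonic acid (80:20) vehicle; plasma exposure measured.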
Data set [10] can be described thus: AUC in Wistar rat plasma at 3 mg/kg, po. It is filed as ADME, organism-based. Details: dose 3 mg/kg, route oral. In a few lines: as §1
Data set [11] has as its target T1, Growth hormone secretagogue receptor type 1 (Homo sapiens, UniProt Q92847). Put plainly: Agonist activity at human recombinant GHSR1a expressed in HEK293F cells assessed as stimulation of [35S]GTP-gamma-S binding relative to ghrelin. It is filed as functional, cell-based. In short, it runs like this:
(§2)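 Functional read-out as GTPγS binding to membranes from HEK293F cells overexpressing recombinant GHS-R1a; values are the mean of at least two replicates.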
In general terms: GTPγS is a poorly hydrolysed GTP analogue; its binding reports G protein activation.

The subject of data set [12] is Rattus norvegicus. Put plainly: Decrease in blood glucose level in DIO Wistar rat using at 10 mg/kg after 5 hrs by IPGTT test relative to control. It is filed as functional. Details: scale not given: the % may be the effect or the level left.
The subject of data set [13] is Mus musculus. Put plainly: Decrease in food intake in DIO C57BL/6 mouse at 30 mg/kg, po after 24 hrs relative to control. Details: dose 30 mg/kg. It is filed as functional, organism-based.
A short description of data set [14]: Cmax in po dosed DIO C57BL/6 mouse after 5 hrs. It is filed as ADME, organism-based. The arrangement: route oral. To be noted: in vivo.
For data set [15], the target named is T1, Growth hormone secretagogue receptor type 1. The data set is described as follows: Antagonist activity at human recombinant GHSR1a expressed in HEK293F cells by [35S]GTP-gamma-S binding assay. It is filed as functional, cell-based. In a few lines: as §2
The nature of data set [16]: Cmax in Wistar rat plasma at 3 mg/kg, po. It is filed as ADME, organism-based. Details: dose 3 mg/kg, route oral. In a few lines:
as §1

The target of data set [17] is 5-hydroxytryptamine receptor 2B (Homo sapiens) (UniProt P41595). Put plainly: Binding affinity to 5HT2b receptor.
Sequence of 5-hydroxytryptamine receptor 2B (Homo sapiens) (P41595 whole entry): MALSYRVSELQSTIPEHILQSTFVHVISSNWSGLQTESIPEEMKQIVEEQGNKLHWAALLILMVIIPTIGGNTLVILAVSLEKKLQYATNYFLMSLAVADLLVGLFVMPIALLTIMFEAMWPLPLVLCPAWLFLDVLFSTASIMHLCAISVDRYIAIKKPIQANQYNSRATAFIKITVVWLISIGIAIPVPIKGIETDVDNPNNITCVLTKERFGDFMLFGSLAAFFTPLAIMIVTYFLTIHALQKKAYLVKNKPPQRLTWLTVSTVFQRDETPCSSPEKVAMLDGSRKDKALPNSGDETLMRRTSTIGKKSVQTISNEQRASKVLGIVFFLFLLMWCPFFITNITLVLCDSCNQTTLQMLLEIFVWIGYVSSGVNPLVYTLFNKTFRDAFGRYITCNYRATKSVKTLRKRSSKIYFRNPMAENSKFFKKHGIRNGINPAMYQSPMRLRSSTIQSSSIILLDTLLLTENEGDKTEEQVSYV
Data set [18] addresses Motilin receptor (Homo sapiens) (UniProt O43193). Put plainly: Binding affinity to motilin receptor.
Data set [19] relates to Mus musculus. The data set is described as follows: Increase in food intake in DIO C57BL/6 mouse at 30 mg/kg, after 5 hrs relative to control. It is filed as functional.
Data set [20] addresses T2, 5-hydroxytryptamine receptor 2C (Homo sapiens, UniProt P28335).
T2 sequence (P28335 whole entry): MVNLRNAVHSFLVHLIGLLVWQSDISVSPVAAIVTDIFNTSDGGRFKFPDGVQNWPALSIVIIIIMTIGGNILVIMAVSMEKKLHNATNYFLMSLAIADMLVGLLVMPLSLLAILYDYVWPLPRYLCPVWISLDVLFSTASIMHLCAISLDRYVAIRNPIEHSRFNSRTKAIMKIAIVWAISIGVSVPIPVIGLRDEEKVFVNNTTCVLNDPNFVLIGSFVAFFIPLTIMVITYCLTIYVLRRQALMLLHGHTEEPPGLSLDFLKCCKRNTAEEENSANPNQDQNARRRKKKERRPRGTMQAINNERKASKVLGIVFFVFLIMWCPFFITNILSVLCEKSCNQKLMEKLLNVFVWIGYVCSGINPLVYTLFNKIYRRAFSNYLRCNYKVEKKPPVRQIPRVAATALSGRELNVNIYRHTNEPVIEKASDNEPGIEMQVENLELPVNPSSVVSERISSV
The data set is described as follows: Displacement of […] from 5HT2c receptor.

Data set [21] is described as follows: AUC (0-t) in Wistar rat plasma at 0.7 mg/kg, iv. It is filed as ADME, organism-based. Details: dose 0.7 mg/kg, route intravenous.
Data set [22] concerns Rattus norvegicus. The data set is described as follows: Half life in Wistar rat plasma at 0.7 mg/kg, iv. It is filed as ADME, organism-based. The arrangement: dose 0.7 mg/kg, route intravenous. To be noted: in vivo.
A short description of data set [23]: Cmax in Wistar rat plasma at 0.7 mg/kg, iv. It is filed as ADME, organism-based. Details: dose 0.7 mg/kg, route intravenous.
Data set [24] relates to Mus musculus. Put plainly: Decrease in body weight in DIO C57BL/6 mouse at 10 mg/kg, po after 9 days. It is filed as functional, organism-based. Details: dose 10 mg/kg.
Another data set deals with Cytochrome P450 2D6 (Homo sapiens, UniProt P10635). The data set is described as follows: Inhibition of CYP2D6. It is filed as ADME.
Sequence of Cytochrome P450 2D6 (P10635 whole entry): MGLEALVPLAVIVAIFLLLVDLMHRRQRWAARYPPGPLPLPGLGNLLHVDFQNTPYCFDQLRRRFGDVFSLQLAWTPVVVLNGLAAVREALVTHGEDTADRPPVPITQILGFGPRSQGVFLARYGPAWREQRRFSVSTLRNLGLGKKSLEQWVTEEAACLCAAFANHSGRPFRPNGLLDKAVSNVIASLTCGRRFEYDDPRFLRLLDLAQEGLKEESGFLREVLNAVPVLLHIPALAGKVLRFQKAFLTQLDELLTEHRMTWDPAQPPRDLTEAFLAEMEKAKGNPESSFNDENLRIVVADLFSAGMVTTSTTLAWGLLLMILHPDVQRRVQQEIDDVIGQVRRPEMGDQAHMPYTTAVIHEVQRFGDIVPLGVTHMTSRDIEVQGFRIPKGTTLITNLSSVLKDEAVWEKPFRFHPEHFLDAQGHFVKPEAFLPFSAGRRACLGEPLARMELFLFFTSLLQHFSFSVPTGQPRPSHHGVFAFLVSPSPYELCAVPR
Data set [25] concerns Rattus norvegicus. Put plainly: Volume of distribution at steady state in Wistar rat plasma at 0.7 mg/kg, iv. It is filed as ADME, organism-based. Conditions: in vivo. The arrangement: dose 0.7 mg/kg, route intravenous.

In brackets after ≈: the same amount, converted by molar mass. Activity calls are given as the source filed them. The rule behind the calls is not given here. Bounds are passed on as bounds.

T1 sequence (Q92847 whole entry): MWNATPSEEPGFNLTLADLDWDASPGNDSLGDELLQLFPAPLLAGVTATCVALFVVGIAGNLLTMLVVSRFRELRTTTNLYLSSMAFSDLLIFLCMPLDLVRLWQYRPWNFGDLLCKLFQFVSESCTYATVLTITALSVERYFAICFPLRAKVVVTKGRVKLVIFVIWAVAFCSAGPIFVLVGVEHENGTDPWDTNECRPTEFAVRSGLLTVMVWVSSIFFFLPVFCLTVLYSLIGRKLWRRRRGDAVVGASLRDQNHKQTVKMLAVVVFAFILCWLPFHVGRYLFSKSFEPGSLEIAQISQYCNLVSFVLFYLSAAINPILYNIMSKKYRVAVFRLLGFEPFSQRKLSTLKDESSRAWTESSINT
Sequence of Motilin receptor (Homo sapiens) (O43193 whole entry): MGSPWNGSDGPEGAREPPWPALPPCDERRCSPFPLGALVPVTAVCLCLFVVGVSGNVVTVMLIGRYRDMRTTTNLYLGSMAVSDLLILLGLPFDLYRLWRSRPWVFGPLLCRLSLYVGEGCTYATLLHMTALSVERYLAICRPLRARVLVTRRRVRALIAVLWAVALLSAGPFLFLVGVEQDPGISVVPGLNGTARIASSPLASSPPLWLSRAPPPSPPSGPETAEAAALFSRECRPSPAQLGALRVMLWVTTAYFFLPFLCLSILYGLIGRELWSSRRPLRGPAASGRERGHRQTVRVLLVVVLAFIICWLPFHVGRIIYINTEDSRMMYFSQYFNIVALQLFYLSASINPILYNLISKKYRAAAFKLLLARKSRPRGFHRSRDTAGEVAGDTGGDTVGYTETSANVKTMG
Sequence of 5-hydroxytryptamine receptor 2A (Homo sapiens) (P28223 whole entry): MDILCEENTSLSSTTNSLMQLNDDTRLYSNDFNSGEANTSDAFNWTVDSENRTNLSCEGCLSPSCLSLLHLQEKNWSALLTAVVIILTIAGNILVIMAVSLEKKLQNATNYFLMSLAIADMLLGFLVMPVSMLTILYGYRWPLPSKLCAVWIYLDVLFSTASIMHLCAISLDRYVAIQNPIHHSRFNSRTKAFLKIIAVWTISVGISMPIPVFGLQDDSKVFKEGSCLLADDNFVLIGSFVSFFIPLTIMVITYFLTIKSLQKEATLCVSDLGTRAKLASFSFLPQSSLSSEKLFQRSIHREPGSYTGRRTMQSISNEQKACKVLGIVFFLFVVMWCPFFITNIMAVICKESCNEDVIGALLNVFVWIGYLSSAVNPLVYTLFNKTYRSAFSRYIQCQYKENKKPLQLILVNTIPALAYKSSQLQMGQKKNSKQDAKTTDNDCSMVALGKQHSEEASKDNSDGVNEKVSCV

Take `CCN1CCCC(Cn2c(-c3ccccc3C)nc3ccc(-c4ccc(Cl)cc4)cc3c2=O)C1.Cl` (stereo not given): the bioavailability in data set [1] and in data set [2] was 29% each time.
Regarding `CCCCN(C)c1ccc2nc(-c3ccccc3OC)n(CC3CCCN(CC)C3)c(=O)c2c1` (stereo not given), at Ghrelin receptor, the Ki turned out to be 20 nM. Also, the Cmax in data set [3] was less than 20 nM.
`Cc1nc2ccc(Oc3ccc(F)cc3)cc2c(=O)n1C[C@H]1CCCN(C(C)C)C1`: the Activity was more than 1 µM in data set [4]; “<=5%” in the data set on Mus musculus [7]; more than 1 µM in the data set filed under Homo sapiens; -23% in the data set with Rattus norvegicus [12]; more than 1 µM in data set [17]; more than 1 µM in [18]. For the same molecule, in the data set with Mus musculus [19], the Activity is given as -12%. In data set [1], this molecule gave a bioavailability of 85%. In addition, the inhibition constant Ki at Ghrelin receptor was 17 nM; in data set [20], more than 1000 nM. Also, the Cmax in data set [5] was found to be 110 ng/mL; in data set [9], 220 nM; in [14], 3400 nM; in [16], 80 ng/mL. In [6], the concentration in solution (solubility) came to 500 µM (≈ 205 µg/mL). Besides, in [8], the Vd was 19.2 L/kg. The molecule also yielded a Drug uptake in the data set on Brain of 19%. This molecule also showed an exposure (AUC) in [10] of 1300 ng·h/mL. The E/Emax in data set [11] worked out at 11%. Also, the outcome in the data set on Mus musculus [13] was Active. Also, the Kb in [15] turned out to be 11 nM.
Consider `CC(C)c1nc2ccc(-c3ccc(F)cc3)cc2c(=O)n1C[C@H]1CCCN(C(C)C)C1`, for which the Activity in [4] is more than 1 µM; in the data set filed under Homo sapiens, more than 1 µM; in the data set with Rattus norvegicus [12], -20%; in data set [17], more than 1 µM; in data set [18] it was more than 1 µM; with Mus musculus [19], -17%. Besides, the area under the curve AUC(0-t) in [21] came to 580 ng·h/mL. In [1], this molecule gave a bioavailability of 69%. For the same molecule, the results for the Ki (on Ghrelin receptor; in [20]) were 39 nM and more than 1000 nM, respectively. In addition, in data set [6], the solubility is 280 µM (≈ 118 µg/mL). For the same molecule, the result with Mus musculus [7], in the data set on Mus musculus [13] and in the data set with Mus musculus [24] was Active. The molecule also showed a t1/2 in the data set on Rattus norvegicus [22] of 16 h. This molecule showed a Drug uptake in the data set on Brain of 76%. The Cmax in [9] was 150 nM; in [23], 100 ng/mL; in [14] it was 800 nM; in data set [16] it was 70 ng/mL. The molecule further displayed an AUC in data set [10] of 1700 ng·h/mL. The E/Emax in data set [11] worked out at 15%. Besides, the Kb in data set [15] was found to be 14 nM. At Cytochrome P450 2D6, this molecule gave an IC50 of 150 nM. For the same molecule, the Vdss in the data set on Rattus norvegicus [25] was determined as 0.68 L/kg.

One may read the bioavailability as the share of a dose that reaches the circulation, judged against a reference dose that is usually intravenous. The term Ki denotes the equilibrium dissociation constant of an inhibitor or competing ligand from its target. One may read the Cmax as the peak of the concentration-time curve. One may read the solubility as how much of the substance goes into solution per volume. In general, AUC refers to the area under the concentration-time curve, a measure of exposure. What is called Kb is the affinity of an antagonist, worked out from how it opposes an agonist. As a reminder, the AUC(0-t) is exposure summed from dosing to a finite time, without extrapolation to infinity. What is called IC50 is the concentration at which inhibition is half-maximal. One may read the Vdss as the apparent volume that relates the amount in the body to the concentration in plasma or blood.
